Test results published in ChEMBL document CHEMBL2346552, “A novel metformin derivative, HL010183, inhibits proliferation and invasion of triple-negative breast cancer cells” (Bioorg Med Chem, 2013).
pIC50: −log10 of the molar value. Counter-ions that a name gives are not always drawn. Calls of active or inactive are those of the source. The rule behind the calls is not given here.

What was measured:
[1] = test system: MDA-MB-231; test: Cytotoxicity against triple-negative human MDA-MB-231 cells assessed as growth inhibition after 24 hrs by MTT assay; type: functional, cell-based; conditions: MDA-MB-231, 24 h
[2] = test system: Hs-578T; test: Antiinvasive activity against triple-negative human Hs578T cells at 5 mM after 17 hrs by light microscopic analysis relative to control; type: functional
[3] = test system: Hs-578T; test: Cytotoxicity against triple-negative human Hs578T cells assessed as growth inhibition after 24 hrs by MTT assay; type: functional, cell-based
[4] = test system: MDA-MB-231; test: Induction of apoptosis in triple-negative human MDA-MB-231 cells assessed as viable cells at 10 mM after 24 hrs by annexin V-FITC/propidium iodide staining-based flow cytometric analysis relative to control; type: functional; conditions: MDA-MB-231, 24 h, read-out: Activity
Summary of the method: (§1)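 MDA-MB-231 cells treated 24 h at 0.1 or 10 mM were stained with FITC-annexin V and propidium iodide and analyzed by flow cytometry. Quadrants: annexin−/PI− viable; annexin+/PI− early apoptotic; PI+ late apoptotic/necrotic.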

[5] = test system: MDA-MB-231; test: Induction of apoptosis in triple-negative human MDA-MB-231 cells assessed as apoptotic cells at 10 mM after 24 hrs by annexin V-FITC/propidium iodide staining-based flow cytometric analysis relative to control; type: functional; summary of the method: as §1
[6] = test system: Mus musculus; test: Toxicity in BALB/c athymic nude mouse xenografted with triple-negative human MDA-MB-231 cells assessed as body weight change at 500 mg/kg, po qd measured for 35 days relative to vehicle-treated control; type: organism-based; parameters: dose 500 mg/kg, route oral; conditions: in vivo, 840 h
Summary of the method: (§2)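 MDA-MB-231 s.c. xenograft in nude mice (n = 6), dosed orally by gavage once daily for 35 days at 25–100 or 500 mg/kg. Body weights were recorded three times weekly and compared with vehicle-treated mice.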

[7] = test system: MDA-MB-231; test: Induction of apoptosis in triple-negative human MDA-MB-231 cells assessed as dead cells at 10 mM after 24 hrs by annexin V-FITC/propidium iodide staining-based flow cytometric analysis relative to control; type: functional
Summary of the method: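 MDA-MB-231 cells grown in DMEM at 37 °C, 5% CO2, then exposed for 24 h to agent dissolved in distilled water. Cells were stained at 1 × 10^6 cells/ml with FITC-annexin V and/or propidium iodide for flow cytometry and read as quadrant dot plots. Lower left is viable, lower right early apoptotic, upper quadrants late apoptotic/necrotic.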

[8] = test system: MDA-MB-231; test: Induction of apoptosis in triple-negative human MDA-MB-231 cells assessed as early apoptotic cells at 10 mM after 24 hrs by annexin V-FITC/propidium iodide staining-based flow cytometric analysis relative to control; type: functional; summary of the method: as §1
[9] = test system: Hs-578T; test: Antiinvasive activity against triple-negative human Hs578T cells after 17 hrs by light microscopic analysis; type: functional, cell-based
Summary of the method: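 Transwell filter invasion assay; serum-free medium with 0.1% BSA plus drug in the lower chamber, 5 × 10⁴ Hs578T cells plus drug in the upper chamber. Invaded cells on the underside of the filter counted by light microscopy at 400× after 17 h, thirteen fields per filter, each sample in triplicate. Hs578T cultured in DMEM at 37 °C, 5% CO₂.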

[10] = target: Serine/threonine-protein kinase mTOR (Homo sapiens) (UniProt P42345); test: Inhibition of mTOR phosphorylation in triple-negative human […] cells at 20 mM after 24 hrs by immunoblot analysis; type: cell-based
Summary of the method: (§3)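 Hs578T cells exposed to compound for 24 h at 0.05–0.2 mM or 5–20 mM. Lysates were made in Triton X-100 buffer (pH 7.4, NaF, EGTA, DTT, Na3VO4, protease inhibitors) and run on 10% SDS–PAGE. Immunoblots were probed with anti-phospho AMPK or anti-phospho mTOR antibody.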

[11] = test system: Hs-578T; test: Antiinvasive activity against triple-negative human Hs578T cells at 20 mM after 17 hrs by light microscopic analysis; type: functional, cell-based
Summary of the method: (§4)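 Transwell invasion with polycarbonate filters. 5 × 10^4 Hs578T cells were placed in the upper chamber with drug, and the lower chamber held serum-free medium with 0.1% BSA plus drug. After 17 h, cells invaded to the filter underside were counted by light microscopy (400×) in 13 fields per filter. Each sample was run in triplicate.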

[12] = test system: Hs-578T; test: Antiinvasive activity against triple-negative human Hs578T cells assessed as downregulation of MMP9 level at 5 to 20 mM after 24 hrs by gelatin zymogram assay; type: functional, cell-based
Summary of the method: (§5)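 Hs578T cells were cultured 24 h in serum-free medium containing compound at 0.05–0.2 mM or 5–20 mM. Gelatinolytic activity of the conditioned medium was resolved by gelatin zymography (MMP-2 72 kDa, MMP-9 92 kDa). Relative band intensities were quantified by densitometry.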

[13] = target: 5'-AMP-activated protein kinase catalytic subunit alpha-2 (Homo sapiens) (UniProt P54646); test: Activation of AMPK in triple-negative human […] cells at 20 mM after 24 hrs by immunoblot analysis; type: cell-based; summary of the method: as §3
[14] = test system: Hs-578T; test: Antiinvasive activity against triple-negative human Hs578T cells assessed as downregulation of MMP2 level by immunoblot analysis; type: functional, cell-based
[15] = test system: Hs-578T; test: Antiinvasive activity against triple-negative human Hs578T cells assessed as downregulation of MMP2 level after 24 hrs by gelatin zymogram assay; type: functional, cell-based; summary of the method: as §5
[16] = test system: Hs-578T; test: Antiinvasive activity against triple-negative human Hs578T cells at 10 mM after 17 hrs by light microscopic analysis; type: functional, cell-based; summary of the method: as §4
[17] = target: 5'-AMP-activated protein kinase catalytic subunit alpha-2 (Homo sapiens) (UniProt P54646); test: Ratio of compound activity to metformin activity for activation of AMPK in triple-negative human […] cells; type: cell-based
[18] = test system: MDA-MB-231; test: Antitumor activity against triple-negative human MDA-MB-231 cells xenografted in BALB/c athymic nude mouse assessed as tumor growth inhibition at 100 mg/kg, po qd measured for 35 days relative to vehicle-treated control; type: functional; conditions: MDA-MB-231, 840 h, read-out: TGI
Summary of the method: (§6)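 MDA-MB-231 cells (5 × 10^6 in 0.1 mL serum-free medium) were injected s.c. into the right lower flank of nude mice. At tumor volumes of 100–130 mm³, mice (n = 6) received oral gavage once daily for 35 days at 25, 50, 100 or 500 mg/kg. Caliper volumes, (length × width²)/2, were taken three times weekly. Inhibition was calculated versus the vehicle group.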

[19] = test system: MDA-MB-231; test: Induction of apoptosis in triple-negative human MDA-MB-231 cells assessed as early apoptotic cells at 0.1 mM after 24 hrs by annexin V-FITC/propidium iodide staining-based flow cytometric analysis relative to control; type: functional; summary of the method: as §1
[20] = target: Serine/threonine-protein kinase mTOR (Homo sapiens) (UniProt P42345); test: Ratio of compound activity to metformin activity for inhibition of mTOR phosphorylation in triple-negative human […] cells; type: cell-based
[21] = test system: MDA-MB-231; test: Induction of apoptosis in triple-negative human MDA-MB-231 cells assessed as dead cells at 0.1 mM after 24 hrs by annexin V-FITC/propidium iodide staining-based flow cytometric analysis relative to control; type: functional
Summary of the method: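 MDA-MB-231 cells grown in DMEM at 37 °C, 5% CO2, then exposed for 24 h to agent dissolved in DMSO. Cells were stained at 1 × 10^6 cells/ml with FITC-annexin V and/or propidium iodide and analysed by flow cytometry as quadrant dot plots. Lower left is viable, lower right early apoptotic, upper right/left late apoptotic/necrotic (membrane integrity lost).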

[22] = test system: Hs-578T; test: Antiinvasive activity against triple-negative human Hs578T cells assessed as downregulation of MMP9 level at 0.05 to 0.2 mM after 24 hrs by gelatin zymogram assay; type: functional, cell-based; summary of the method: as §5
[23] = test system: MDA-MB-231; test: Antitumor activity against triple-negative human MDA-MB-231 cells xenografted in BALB/c athymic nude mouse assessed as tumor growth inhibition at 50 mg/kg, po qd measured for 35 days relative to vehicle-treated control; type: functional; conditions: MDA-MB-231, 840 h, read-out: TGI; summary of the method: as §6
[24] = test system: MDA-MB-231; test: Antitumor activity against triple-negative human MDA-MB-231 cells xenografted in BALB/c athymic nude mouse assessed as tumor growth inhibition at 25 mg/kg, po qd measured for 35 days relative to vehicle-treated control; type: functional; conditions: MDA-MB-231, 840 h, read-out: TGI; summary of the method: as §6
[25] = test system: MDA-MB-231; test: Ratio of compound activity to metformin activity for tumor growth inhibition of triple-negative human MDA-MB-231 cells xenografted in BALB/c athymic nude mouse; type: functional
[26] = test system: Mus musculus; test: Toxicity in BALB/c athymic nude mouse xenografted with triple-negative human MDA-MB-231 cells assessed as body weight change at 25 to 100 mg/kg, po qd measured for 35 days relative to vehicle-treated control; type: organism-based; parameters: dose 25-100 mg/kg, route oral; conditions: in vivo, 840 h; summary of the method: as §2
[27] = test system: MDA-MB-231; test: Induction of apoptosis in triple-negative human MDA-MB-231 cells assessed as apoptotic cells at 0.1 mM after 24 hrs by annexin V-FITC/propidium iodide staining-based flow cytometric analysis relative to control; type: functional; summary of the method: as §1
[28] = test system: Hs-578T; test: Ratio of compound activity to metformin activity for inhibition of triple-negative human Hs578T cells invasiveness; type: functional
[29] = target: Serine/threonine-protein kinase mTOR (Homo sapiens) (UniProt P42345); test: Inhibition of mTOR phosphorylation in triple-negative human […] cells at 0.2 mM after 24 hrs by immunoblot analysis; type: cell-based; summary of the method: as §3
[30] = test system: Hs-578T; test: Antiinvasive activity against triple-negative human Hs578T cells at 0.2 mM after 17 hrs by light microscopic analysis relative to control; type: functional; summary of the method: as §4
[31] = test system: MDA-MB-231; test: Induction of apoptosis in triple-negative human MDA-MB-231 cells assessed as viable cells at 0.1 mM after 24 hrs by annexin V-FITC/propidium iodide staining-based flow cytometric analysis relative to control; type: functional; conditions: MDA-MB-231, 24 h, read-out: Activity; summary of the method: as §1
[32] = test system: Hs-578T; test: Ratio of metformin IC50 to compound IC50 for triple-negative human Hs578T cells; type: functional
Summary of the method: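 Hs578T cells were exposed to compounds for 24 h and viability was read by MTT (4 h, formazan dissolved in DMSO, OD 540 nm), in triplicate. The ratio uses IC50 values from this assay.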

[33] = target: 5'-AMP-activated protein kinase catalytic subunit alpha-2 (Homo sapiens) (UniProt P54646); test: Activation of AMPK in triple-negative human […] cells at 0.2 mM after 24 hrs by immunoblot analysis; type: cell-based; summary of the method: as §3

Chain of 5'-AMP-activated protein kinase catalytic subunit alpha-2 (Homo sapiens) (P54646 whole entry, looked up): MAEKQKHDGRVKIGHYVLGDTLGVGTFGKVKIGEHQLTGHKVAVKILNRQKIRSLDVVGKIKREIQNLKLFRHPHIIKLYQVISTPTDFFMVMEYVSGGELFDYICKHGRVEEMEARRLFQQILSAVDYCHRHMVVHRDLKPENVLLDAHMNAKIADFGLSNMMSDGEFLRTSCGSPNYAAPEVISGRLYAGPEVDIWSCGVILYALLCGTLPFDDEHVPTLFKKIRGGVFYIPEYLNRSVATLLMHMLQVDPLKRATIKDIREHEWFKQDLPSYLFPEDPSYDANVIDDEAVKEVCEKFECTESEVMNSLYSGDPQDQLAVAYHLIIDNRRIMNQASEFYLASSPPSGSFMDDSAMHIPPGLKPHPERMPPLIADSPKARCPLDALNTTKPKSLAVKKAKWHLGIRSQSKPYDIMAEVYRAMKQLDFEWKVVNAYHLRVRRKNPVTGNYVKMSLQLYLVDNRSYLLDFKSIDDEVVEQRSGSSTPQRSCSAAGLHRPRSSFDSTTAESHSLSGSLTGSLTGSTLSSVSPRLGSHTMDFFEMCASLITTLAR

CN(C)C(=N)NC(=N)N.NCCCC(=O)O [listing 1 of 2 here]
pIC50 [1]: 1.38
inhibition at 5000 µM [2]: 43.6%
pIC50 [3]: 2.04

CC(C)C[C@H](CN)CC(=O)O.CN(C)C(=N)NC(=N)N [METFORMIN PREGABALIN SALT]
pIC50 [1]: 1.75
inhibition at 5000 µM [2]: 64.6%
pIC50 [3]: 2.14

CN(C)C(=N)NC(=N)N.NCC1(CC(=O)O)CCCCC1 [METFORMIN GABAPENTIN SALT]
pIC50 [1]: 1.79
inhibition at 5000 µM [2]: 73.6%
pIC50 [3]: 2.40

CN(C)C(=N)NC(=N)N.Cl [METFORMIN HYDROCHLORIDE]
pIC50 [1]: 1.23
viability at 10000 µM [4]: 82.4%
Activity [5]: 15.3%
Activity [6]: Non-toxic
Activity [7]: 0.5%
Activity [8]: 1.8%
pIC50 [3]: 1.57

CN(C)C(=N)NC(=N)N.NCCCC(=O)O [listing 2 of 2 here]
Activity [9]: Dose-dependent effect

N=C(N)NC(=N)NCCc1ccccc1 [PHENFORMIN ACETIC ACID SALT]
pIC50 [1]: 2.77
pIC50 [3]: 3.05

CN(C)C(=N)NC(=N)N
inhibition [10]: Active
inhibition [11]: Active
Activity [12]: inactive
Activity [13]: Active
Activity [14]: Dose-dependent effect
Activity [15]: Dose-dependent effect
inhibition [16]: inactive

CCCc1ccccc1Nc1nc(N)nc(N(C)C)n1.Cl
Ratio [17]: 100
inhibition in vivo at 100 mg/kg [18]: 27.9%
Activity [19]: 3.1%
pIC50 [1]: 3.55
Ratio [20]: 100
Activity [21]: 1.6%
Activity [22]: inactive
inhibition in vivo at 50 mg/kg [23]: 17.4%
Activity [14]: Dose-dependent effect
inhibition in vivo at 25 mg/kg [24]: 6.2%
Ratio [25]: 5
Activity [26]: Non-toxic
Activity [15]: Dose-dependent effect
Activity [27]: 17%
Ratio [28]: 100
inhibition [29]: Active
inhibition at 200 µM [30]: 36.6%
viability at 100 µM [31]: 78.4%
Ratio IC50 [32]: 100
pIC50 [3]: 3.55
Activity [33]: Active
